Experimental data from ChEMBL document CHEMBL3600302, “A Ligand-Based Drug Design. Discovery of 4-Trifluoromethyl-7,8-pyranocoumarin as a Selective Inhibitor of Human Cytochrome P450 1A2” (J Med Chem, 2015).

Columns and labels:
Homo sapiens [1] = species: Homo sapiens; experiment: Selectivity ratio of Ki for human microsomal CYP1A1 to Ki for human microsomal CYP1A2
In short: (§1)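 Microsomal P450 (final 5 nM) in 0.1 M potassium phosphate pH 7.6 with MgCl2 at 37 °C. Substrate final 5 µM: ethoxyresorufin for 1A1/1B1, methoxyresorufin for 1A2. […] Ki was taken as the x-intercept of Dixon plots (1/v0 vs [I]). Mean ± SD of three independent experiments. Selectivity ratios are ratios of these Ki.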

Cytochrome P450 1B1 [2] = molecular target: T1, Cytochrome P450 1B1 (Homo sapiens, UniProt Q16678); experiment: Inhibition of human microsomal CYP1B1-dependent ethoxyresorufin-O-deethylase activity at 10 nM measured over 6 mins by spectrofluorimetric analysis in absence of NADPH regenerating solution; conditions: 0.1 h, 0.01 µM
T1 sequence (Q16678 whole entry): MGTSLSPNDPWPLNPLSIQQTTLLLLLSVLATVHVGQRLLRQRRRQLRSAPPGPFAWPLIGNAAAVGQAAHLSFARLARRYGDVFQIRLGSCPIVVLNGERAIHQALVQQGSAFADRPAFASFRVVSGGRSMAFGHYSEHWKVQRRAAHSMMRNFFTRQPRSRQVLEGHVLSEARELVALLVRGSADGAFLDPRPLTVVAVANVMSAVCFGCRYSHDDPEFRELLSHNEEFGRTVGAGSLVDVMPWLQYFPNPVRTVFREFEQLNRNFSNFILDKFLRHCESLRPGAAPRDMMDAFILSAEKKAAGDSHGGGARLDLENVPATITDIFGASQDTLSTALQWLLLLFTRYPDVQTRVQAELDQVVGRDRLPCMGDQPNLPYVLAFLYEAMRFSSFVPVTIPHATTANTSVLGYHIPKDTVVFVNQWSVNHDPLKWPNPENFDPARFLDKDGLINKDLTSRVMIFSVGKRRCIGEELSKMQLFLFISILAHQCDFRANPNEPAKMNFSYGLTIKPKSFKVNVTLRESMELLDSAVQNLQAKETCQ
In short: (§2)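 Microsomal P450 in 0.1 M potassium phosphate pH 7.6 with MgCl2 and 10 nM inhibitor in DMSO, 2 mL final. Preincubated 5 min at 37 °C either with NADPH-regenerating solution, or without it, with NADPH then added at start. Reaction started with ethoxyresorufin (final 5 µM). Resorufin formation followed 6 min at 37 °C.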

Cytochrome P450 1B1 [3] = molecular target: T1, Cytochrome P450 1B1; experiment: Inhibition of human microsomal CYP1B1-dependent ethoxyresorufin-O-deethylase activity at 10 nM preincubated for 5 mins followed by NADPH regenerating solution and substrate addition measured over 6 mins by spectrofluorimetric analysis; conditions: 0.1 h, 0.01 µM; in short: as §2
Homo sapiens [4] = species: Homo sapiens; experiment: Selectivity ratio of Ki for human microsomal CYP1B1 to Ki for human microsomal CYP1A2; in short: as §1
CYP1A2 [5] = molecular target: T2, CYP1A2 (Homo sapiens, UniProt P05177); experiment: Time-dependent inhibition of human microsomal CYP1A2-dependent methoxyresorufin-O-demethylase activity by spectrofluorimetric analysis in presence of NADPH regenerating solution; conditions: human microsomal CYP1A2, probe methoxyresorufin (O-demethylation)
T2 sequence (P05177 whole entry): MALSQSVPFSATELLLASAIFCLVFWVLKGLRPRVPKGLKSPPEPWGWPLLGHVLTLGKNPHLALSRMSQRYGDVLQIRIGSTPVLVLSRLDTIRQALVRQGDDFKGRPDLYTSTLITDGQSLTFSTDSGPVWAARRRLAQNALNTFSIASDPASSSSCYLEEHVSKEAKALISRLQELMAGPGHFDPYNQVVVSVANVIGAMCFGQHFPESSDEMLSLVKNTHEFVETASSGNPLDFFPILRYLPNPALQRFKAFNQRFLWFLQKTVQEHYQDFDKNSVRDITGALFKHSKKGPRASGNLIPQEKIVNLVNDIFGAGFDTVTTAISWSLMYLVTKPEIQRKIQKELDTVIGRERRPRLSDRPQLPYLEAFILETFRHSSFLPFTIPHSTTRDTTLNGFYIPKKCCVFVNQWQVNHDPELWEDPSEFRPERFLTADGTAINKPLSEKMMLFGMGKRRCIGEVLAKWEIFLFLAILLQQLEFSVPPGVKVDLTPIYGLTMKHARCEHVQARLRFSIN
In short: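 1A2 MROD run with NADPH at 0.0125, 0.025, 0.05 and 0.1 µM inhibitor, product monitored continuously over 6 min. Activity at different times came from first derivatives of product curves, expressed as % of control remaining. KI and limiting kinact were derived from the resulting linear plot.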

CYP1A2 [6] = molecular target: T2, CYP1A2; experiment: Inhibition of human microsomal CYP1A2-dependent methoxyresorufin-O-demethylase activity at 10 nM preincubated for 5 mins followed by NADPH regenerating solution and substrate addition measured over 6 mins by spectrofluorimetric analysis relative to control; conditions: human microsomal CYP1A2, probe methoxyresorufin (O-demethylation)
Cytochrome P450 1B1 [7] = molecular target: T1, Cytochrome P450 1B1; experiment: Inhibition of human microsomal CYP1B1-dependent ethoxyresorufin-O-deethylase activity by spectrofluorimetric analysis in presence of NADPH regenerating solution
In short: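 Microsomal P450 (final 5 nM) in 0.1 M potassium phosphate pH 7.6 with MgCl2 at 37 °C. Substrate final 5 µM: ethoxyresorufin for 1A1/1B1, methoxyresorufin for 1A2. Ki was taken as the x-intercept of Dixon plots (1/v0 vs [I]). Mean ± SD of three independent experiments. Selectivity ratios are ratios of these Ki.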

Cc1cc2c(ccc3c(=O)cc(-c4ccccc4)oc32)o1
Ratio Ki (Homo sapiens [1]): 14
inhibition (INH) (Cytochrome P450 1B1 [2]): Not Active
inhibition (INH) (Cytochrome P450 1B1 [3]): Not Active
Ratio Ki (Homo sapiens [4]): 6
kinact (CYP1A2 [5]): 0.007 s⁻¹
inhibition at 0.1 h, 0.01 µM (CYP1A2 [6]): > 90%
Ki (Cytochrome P450 1B1 [7]): 0.18 µM
